These results are taken from ChEMBL document CHEMBL1158481, “Adenine-based acyclic nucleotides as novel P2X3 receptor ligands” (J Med Chem, 2009).

The source made the active and inactive calls. The rule behind the calls is not given here.

Holding throughout (settings): HEK293
For assay [1], the target named is T1, P2X purinoceptor 3 (Rattus norvegicus) (UniProt P49654).
T1 sequence (whole entry): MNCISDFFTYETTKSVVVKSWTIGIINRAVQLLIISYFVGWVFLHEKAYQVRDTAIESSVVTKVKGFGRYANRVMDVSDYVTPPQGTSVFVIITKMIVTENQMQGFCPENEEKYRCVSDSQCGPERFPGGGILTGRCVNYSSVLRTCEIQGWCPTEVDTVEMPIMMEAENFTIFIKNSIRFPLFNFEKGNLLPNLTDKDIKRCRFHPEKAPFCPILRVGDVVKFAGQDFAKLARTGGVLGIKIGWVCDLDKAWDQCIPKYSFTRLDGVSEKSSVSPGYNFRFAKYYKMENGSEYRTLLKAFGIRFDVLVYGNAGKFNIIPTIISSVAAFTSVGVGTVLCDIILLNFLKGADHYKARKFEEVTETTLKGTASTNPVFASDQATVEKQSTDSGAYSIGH
The experiment in a line: Agonist activity at rat P2X3 receptor expressed in HEK cells assessed as induction of inward current at 100 uM by patch clamp method relative to alpha, beta-meATP. The assay is classed as functional, cell-based. The method, boiled down: (§1)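 HEK 293T cells transiently transfected with rat P2X3 (calcium phosphate), recorded 48 h post-transfection by whole-cell patch clamp at -60 mV in HEPES-buffered saline pH 7.4, CsCl pipette. Compound applied at 100 μM by rapid superfusion; inward current compared with averaged control current from ≥3 applications of α,β-meATP 100 μM for 2 s, 5 min apart.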
A general note: Patch clamp records ionic current or voltage across a cell membrane.

The target in assay [2] is T1, P2X purinoceptor 3 (Rattus norvegicus). The experiment in a line: Activity at rat P2X3 receptor expressed in HEK cells assessed as induction of inward current at 100 uM by patch clamp method. The assay is classed as cell-based. The essentials: as §1
Assay [3] shares this target. The experiment in a line: Activity at rat P2X3 receptor expressed in HEK cells assessed inhibition of alpha, beta-meATP induced response by patch clamp method. The assay is classed as cell-based. The method, boiled down: (§2)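 Rat P2X3 subunit plasmid transfected (calcium phosphate) into HEK 293T cells, used 48 h later. Whole-cell clamp at -60 mV, fast superfusion; acyclic nucleotide (100 μM) preapplied 20 s, then α,β-meATP 100 μM for 2 s. Peak inward current expressed as % of control α,β-meATP response; n=7 cells, mean ± SEM, paired t or Mann-Whitney test.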

Assay [4] shares this target. The experiment in a line: Antagonist activity at rat P2X3 receptor expressed in HEK cells assessed as inhibition of alpha, beta-meATP-induced inward current at 100 uM by patch clamp method. Format: functional, cell-based. Details: scale not given: the % may be the effect or the level left. The essentials: as §2
For assay [5] the target is unchanged. The experiment in a line: Agonist activity at rat P2X3 receptor expressed in HEK cells assessed as induction of alpha, beta-meATP inward current at 100 uM pretreated before alpha, beta-meATP induction by patch clamp method. Format: functional, cell-based. The essentials:
as §2

Assay [6] has the same target. Put plainly: Activity at rat P2X3 receptor expressed in HEK cells assessed as depression of amplitude current subsequent response to alpha, beta-meATP by patch clamp method relative to control. The assay is classed as cell-based. The method, boiled down: as §2

Consider `Nc1nc(Cl)nc2c1ncn2CCCCOP(=O)(O)OP(=O)(O)O`, for which the outcome in assay [1] was Active.

Regarding `CCCCC#Cc1nc(N)c2ncn(CCCCOP(=O)(O)OP(=O)(O)OP(=O)(O)O)c2n1`, the outcome in assay [2] and in assay [3] was Active. Moreover, the Activity in assay [1] was 38%.

For the compound `Nc1nc(Cl)nc2c1ncn2CCCCOP(=O)(O)OP(=O)(O)OP(=O)(O)O`, the Activity in assay [1] amounted to 30%.

On to `Nc1ncnc2c1ncn2CCCCOP(=O)(O)O`, for which the result in assay [1] was inactive.

For `CCCCC#Cc1nc(N)c2ncn(CCCCOP(=O)(O)O)c2n1`, the result in assay [2] and in assay [1] was inactive. Also, the Activity in assay [4] was 20%.

In the case of `Nc1nc(N)c2ncn(CCCCOP(=O)(O)OP(=O)(O)O)c2n1`, the outcome in assay [2] and in assay [1] was Active.

Take `Nc1ncnc2c1ncn2CCCCOP(=O)(O)OP(=O)(O)O`: the Activity in assay [1] stood at 32%.

Regarding `Nc1nc(Cl)nc2c1ncn2CCCCOP(=O)(O)O`, in assay [1], the outcome was inactive. Besides, the Activity in assay [4] was 20%.

On to `Nc1nc(N)c2ncn(CCCCOP(=O)(O)O)c2n1`, for which the result in assay [2] and in assay [1] was inactive. The Activity in assay [4] was found to be 20%.

Take `Nc1nc(OCCc2ccccc2)nc2c1ncn2CCCCOP(=O)(O)OP(=O)(O)O`: in assay [1], the outcome was Active.

As for `Nc1nc(N)c2ncn(CCCCOP(=O)(O)OP(=O)(O)OP(=O)(O)O)c2n1`, the result in assay [2] was Active. The Activity amounted to 25% in assay [1] and 17% in assay [5].

On to `Nc1nc(I)nc2c1ncn2CCCCOP(=O)(O)O`, for which the result in assay [2] and in assay [1] was inactive. The Activity in assay [6] amounted to 80%; in assay [4], 20%.

As for `Nc1nc(OCCc2ccccc2)nc2c1ncn2CCCCOP(=O)(O)OP(=O)(O)OP(=O)(O)O`, the result in assay [1] was Active.

With `Nc1nc(OCCc2ccccc2)nc2c1ncn2CCCCOP(=O)(O)O`, the outcome in assay [1] was inactive. Besides, in assay [4], the Activity was 20%.

Take `Nc1ncnc2c1ncn2CCCCOP(=O)(O)OP(=O)(O)OP(=O)(O)O`: the Activity in assay [1] was found to be 36%.

On to `Nc1nc(I)nc2c1ncn2CCCCOP(=O)(O)OP(=O)(O)OP(=O)(O)O`, for which the outcome in assay [2] and in assay [3] was Active. The Activity in assay [1] is 60%.

For `Nc1ncnc2c1ncn2[C@@H]1O[C@H](COP(=O)(O)CP(=O)(O)OP(=O)(O)O)[C@@H](O)[C@H]1O` (single isomer, unassigned), in assay [2], the result was Active.
